This note sets out measurements from ChEMBL document CHEMBL3271968, “Novel bis(benzamidino) compounds with an aromatic central link. Inhibitors of thrombin, pancreatic kallikrein, trypsin, and complement” (J Med Chem, 1976).

One experiment concerns the target T1, Glandular kallikrein (Sus scrofa, UniProt P00752).
T1 sequence (P00752 whole entry): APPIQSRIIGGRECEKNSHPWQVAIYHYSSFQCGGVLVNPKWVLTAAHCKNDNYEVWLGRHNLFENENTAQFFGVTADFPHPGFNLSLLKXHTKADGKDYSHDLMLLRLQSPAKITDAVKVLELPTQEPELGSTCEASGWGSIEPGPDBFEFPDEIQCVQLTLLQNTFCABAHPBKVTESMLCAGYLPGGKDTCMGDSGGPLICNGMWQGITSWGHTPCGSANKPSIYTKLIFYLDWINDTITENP
In words: Inhibition of porcine pancreatic kallikrein using BANA as substrate after 15 to 180 mins. The procedure, abridged:
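Porcine pancreatic kallikrein (635 Frey units/mg) amidase assay, pH 8.1, 37°, 15-180 min. […] Ki came from Dixon plots at two substrate concentrations. Means ± SD, n = 3.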

The species entered for experiment [1] is Cavia porcellus. In words: Inhibition of guinea pig complement-mediated immune lysis of sheep red blood cells at 30 uM after 12 mins. The procedure, abridged: (§1)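 Inhibitor in Tris/Mg/Ca/NaCl/gelatin buffer was preincubated 15 min at 37° with guinea pig complement (1:100 of 200 CH50/ml). Sheep erythrocytes (10^9/ml) presensitized with rabbit hemolysin (1:800) were added, and tubes incubated 12 min at 37°. Cold citrate-saline stopped lysis. Hemoglobin at 524 nm was converted to % inhibition via a complement standard curve, corrected for inhibitor lysis, in duplicate.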

The next experiment concerns the target Prothrombin (Bos taurus) (UniProt P00735). In words: Inhibition of bovine thrombin-mediated blood clotting formation in presence of human fibrinogen.
The test system of experiment [2] is Plasma. In words: Anticoagulant activity in human plasma assessed as partial thromboplastin time at 10 uM (reference value: 59 +/- 2.6 secs). Type of experiment: functional.
Experiment [3] relates to Plasma. In words: Anticoagulant activity in human plasma assessed as partial thromboplastin time at 5 uM (reference value: 59 +/- 2.6 secs). The class given is functional.
Experiment [4] can be described thus: Inhibition of bovine trypsin using BANA as substrate after 15 to 30 mins. Also on record: species or system Bos taurus.
For experiment [5], the species on record is Cavia porcellus. In words: Inhibition of guinea pig complement-mediated immune lysis of sheep red blood cells at 0.1 mM after 12 mins. The procedure, abridged: as §1
A further experiment has as its target Prothrombin (Bos taurus, UniProt P00735). In words: Inhibition of amidase activity of bovine thrombin using BANA as substrate after 15 to 40 mins.
For experiment [6], the species on record is Cavia porcellus. In words: Inhibition of guinea pig complement-mediated immune lysis of sheep red blood cells at 10 uM after 12 mins. The procedure, abridged: as §1
In experiment [7] the test system is Plasma. In words: Anticoagulant activity in human plasma assessed as partial thromboplastin time at 0.1 mM (reference value: 59 +/- 2.6 secs). The class given is functional.

Where only a bound is given, the exact number is not on record here.

Usually Ki stands for the dissociation constant of the complex between target and ligand, obtained from inhibition or displacement. High values mean a looser hold on the target, low ones a stronger hold on the target. For orientation: inhibition means the relative decrease from the control value, in per cent. Low values mean little suppression, high ones strong suppression. By IC50 is commonly meant the concentration that gives 50% inhibition. `Cl.N=C(N)c1ccc(COc2ccc3ccc(OCc4ccc(C(=N)N)cc4)cc3c2)cc1`: the figures for the Ki (at Glandular kallikrein; in experiment [4]; at Prothrombin) were 2.8 µM, 1.8 µM and 4.9 µM, respectively. Besides, the inhibition in the experiment filed under Cavia porcellus [1] is 37.4%; in the experiment listed under Cavia porcellus [5] it was more than 50%; in the experiment filed under Cavia porcellus [6], 12.8%. For the same molecule, the 50% inhibitory concentration (IC50) at Prothrombin (Bos taurus) came out at 20 µM. Further, the APTT in the experiment with Plasma [2] is recorded as 66 s; in the experiment with Plasma [3], 63 s.
As to `Cl.N=C(N)c1cccc(OCc2cccc(-c3cccc(COc4cccc(C(=N)N)c4)c3)c2)c1`, the figures for the Ki (on Glandular kallikrein; in experiment [4]; on Prothrombin) were 1.76 µM, 4.01 µM and 1.67 µM, respectively. The IC50 at Prothrombin (Bos taurus) came out at 4 µM. For the same molecule, the APTT came to 93 s in the experiment on Plasma [2] and 73 s in the experiment with Plasma [3].
Turning to `Cl.N=C(N)c1ccc(OCc2cccc(COc3ccc(C(=N)N)cc3)c2)cc1`, the Ki stood at 6.7 µM on Glandular kallikrein, 3.5 µM in experiment [4] and 4.8 µM at Prothrombin. The inhibition stood at 10.3% in the experiment filed under Cavia porcellus [1], 24.9% in the experiment filed under Cavia porcellus [5] and 0% in the experiment listed under Cavia porcellus [6]. At Prothrombin (Bos taurus), the IC50 turned out to be 25 µM. Moreover, the APTT in the experiment with Plasma [2] stood at 117 s; in the experiment on Plasma [3], 87 s.
For the molecule `Cl.N=C(N)c1ccc(COc2cccc3c(OCc4ccc(C(=N)N)cc4)cccc23)cc1`, the inhibition constant Ki on Glandular kallikrein was 8.6 µM; in [4], 2.8 µM. The inhibition in the experiment listed under Cavia porcellus [1], in the experiment filed under Cavia porcellus [5] and in the experiment listed under Cavia porcellus [6] was 0% throughout. Further, the results for the APTT in the experiment on Plasma [7], with Plasma [2] and in the experiment on Plasma [3] were 141 s, 61 s and 60 s, respectively.
Consider `Cl.N=C(N)c1ccc(OCc2c(Cl)c(Cl)c(Cl)c(COc3ccc(C(=N)N)cc3)c2Cl)cc1`, for which the Ki on Glandular kallikrein turned out to be 5.2 µM; in experiment [4] it was 1.3 µM; at Prothrombin it was 1.5 µM. In addition, the inhibition in the experiment listed under Cavia porcellus [1] is more than 50%; in the experiment filed under Cavia porcellus [5], more than 50%; in the experiment listed under Cavia porcellus [6] it was 5.9%. For the same molecule, at Prothrombin (Bos taurus), the half-inhibitory concentration (IC50) came out at 8 µM. Moreover, the APTT in the experiment on Plasma [2] was 76 s; with Plasma [3], 62 s.
For the molecule `N=C(N)c1ccc(OCCCCCOc2ccc(C(=N)N)cc2Br)c(Br)c1`, the results for the inhibition in the experiment listed under Cavia porcellus [1], in the experiment filed under Cavia porcellus [5] and in the experiment listed under Cavia porcellus [6] were 28.5%, more than 50% and 20.8%, respectively.
For the molecule `N=C(N)c1ccc(OCCCOc2ccc(C(=N)N)cc2Br)c(Br)c1`, the inhibition in the experiment filed under Cavia porcellus [1] was 26.9%; in the experiment filed under Cavia porcellus [5] it was 19.1%; in the experiment listed under Cavia porcellus [6], 6.3%.
The matching figures for `CC[n+]1c(-c2ccccc2)c2cc(NN=Nc3cccc(C(=N)N)c3)ccc2c2ccc(NN=Nc3cccc(C(=N)N)c3)cc21`: more than 50%, more than 50% and 50%.
On to `N=C(N)c1ccc(OCc2c(Cl)c(Cl)c(COc3ccc(C(=N)N)cc3)c(Cl)c2Cl)cc1`, for which the Ki worked out at 3.4 µM on Glandular kallikrein, 1.2 µM in experiment [4] and 6.7 µM on Prothrombin. In addition, the inhibition in the experiment filed under Cavia porcellus [1] was more than 50%; in the experiment filed under Cavia porcellus [6] it was 0%.
As for `N=C(N)c1cccc(OCc2ccc3cc(COc4cccc(C(=N)N)c4)ccc3c2)c1`, the inhibition constant (Ki) at Glandular kallikrein stood at 5.5 µM; in experiment [4], 5.9 µM; on Prothrombin it was 5.1 µM. Besides, the inhibition in the experiment filed under Cavia porcellus [1] was found to be 47%; in the experiment filed under Cavia porcellus [6], 36.6%. Besides, at Prothrombin (Bos taurus), the IC50 amounted to 72 µM.
Consider `N=C(N)c1ccc(COc2ccc3cc(OCc4ccc(C(=N)N)cc4)ccc3c2)cc1`, for which the Ki on Glandular kallikrein amounted to 9.7 µM; in experiment [4], 3.2 µM; on Prothrombin it was 6 µM.
As for `N=C(N)c1ccc(OCCCCCOc2ccc(C(=N)N)cc2I)c(I)c1`, the values for the inhibition in the experiment listed under Cavia porcellus [1] and in the experiment listed under Cavia porcellus [6] were more than 50% and 26.9%, respectively.
Regarding `Cl.N=C(N)c1cccc(COc2cccc3c(OCc4cccc(C(=N)N)c4)cccc23)c1`, the inhibition constant Ki stood at 2.2 µM on Glandular kallikrein and 0.42 µM in experiment [4]. Moreover, the figures for the inhibition in the experiment listed under Cavia porcellus [1], in the experiment listed under Cavia porcellus [5] and in the experiment filed under Cavia porcellus [6] were 8.9%, 39% and 0%, respectively. Also, the APTT with Plasma [2] is on record as 75 s; with Plasma [3], 65 s.
